We go through ten compounds from ChEMBL document CHEMBL1134649, “Syntheses and structure--activity relationships of novel apio and thioapio dideoxydidehydronucleosides as anti-HCMV agents” (J Med Chem, 2001).

Converted amounts (≈) assume the structure as drawn. Bounds are passed on as bounds.

One assay deals with HEL 299. As to the kind of experiment: Cytotoxic concentration of compound was tested against HEL299(human embryonic lung fibroblast) cells using cytotoxic assay. Type of assay: functional. In outline:
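Run as a mock-infected control alongside the antiviral assay in HEL cells, with the same 6-day incubation in MEM/2% FBS. Viability was read by propidium iodide fluorescence in place of fluorescein diacetate. CC50 is the concentration giving 50% loss of viability.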

The subject of assay [1] is Human betaherpesvirus 5. As to the kind of experiment: Antiviral activity was determined against Human cytomegalovirus (HCMV) strain AD-169 using CPE inhibition assay. Type of assay: functional, organism-based. The method, boiled down: (§1)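 HEL cells in stationary phase were infected at 2–4 CCID50 per well and the virus was adsorbed 2 h at 37 °C. Unadsorbed virus was removed and compound in MEM/2% FBS was added, in duplicate per concentration, for 6 days. CPE was read either microscopically (70% ethanol fixation, Giemsa stain) or by fluorescein diacetate fluorescence (485/538 nm). EC50 was taken from semilog plots of %CPE against concentration.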

The test system of assay [2] is Human betaherpesvirus 5. As to the kind of experiment: Antiviral activity was determined against Human cytomegalovirus (HCMV) strain Davis using CPE inhibition assay. Type of assay: functional, organism-based. The method, boiled down: as §1

In the assay with HEL 299, `O=C(O)P(=O)(O)O` [FOSCARNET] yielded a 50% cytotoxic concentration (CC50) of more than 300 µg/mL. The EC50 in the assay with Human betaherpesvirus 5 [1] came to 64.9 µg/mL (≈ 515 µM); in the assay with Human betaherpesvirus 5 [2], 38.7 µg/mL (≈ 307 µM).
The matching figures for `Cc1cn(C2C=C(CO)CS2)c(=O)[nH]c1=O` (stereo not given): more than 100 µg/mL, more than 100 µg/mL and more than 100 µg/mL.
`O=c1ccn(C2C=C(CO)CS2)c(=O)[nH]1` (stereo not given) registered a CC50 in the assay on HEL 299 of more than 100 µg/mL. The EC50 with Human betaherpesvirus 5 [1] and in the assay with Human betaherpesvirus 5 [2] was more than 100 µg/mL throughout.
In the assay on HEL 299, `Nc1nc2c(ncn2COC(CO)CO)c(=O)[nH]1` [GANCICLOVIR] had a CC50 of more than 10 µg/mL. Moreover, the 50% effective concentration (EC50) in the assay with Human betaherpesvirus 5 [1] was found to be 1.09 µg/mL (≈ 4.27 µM); with Human betaherpesvirus 5 [2] it was 0.61 µg/mL (≈ 2.39 µM).
On the same counts, the results for `O=c1[nH]c(=O)n(C2C=C(CO)CO2)cc1Br` (stereo not given) are more than 100 µg/mL, 33.7 µg/mL (≈ 117 µM) and 25.4 µg/mL (≈ 87.9 µM).
Turning to `O=c1[nH]c(=O)n(C2C=C(CO)CO2)cc1F` (stereo not given), the half-maximal cytotoxic concentration (CC50) in the assay with HEL 299 is more than 100 µg/mL. The EC50 stood at 6.9 µg/mL (≈ 30.2 µM) with Human betaherpesvirus 5 [1] and 2.81 µg/mL (≈ 12.3 µM) in the assay with Human betaherpesvirus 5 [2].
On the same counts, the results for `O=c1[nH]c(=O)n(C2C=C(CO)CO2)cc1I` (stereo not given) are more than 100 µg/mL, 44.1 µg/mL (≈ 131 µM) and 27.2 µg/mL (≈ 80.9 µM).
Take `O=c1[nH]c(=O)n(C2C=C(CO)CO2)cc1Cl` (stereo not given): in the assay with HEL 299, the midpoint of cytotoxicity, the CC50, lay at 63.3 µg/mL (≈ 259 µM). Besides, the EC50 with Human betaherpesvirus 5 [1] came to 41.7 µg/mL (≈ 170 µM); with Human betaherpesvirus 5 [2], 25.1 µg/mL (≈ 103 µM).
For the compound `O=c1ccn(C2C=C(CO)CO2)c(=O)[nH]1` (stereo not given), in the assay with HEL 299, the midpoint of cytotoxicity, the CC50, lay at 33.3 µg/mL (≈ 158 µM). Moreover, the 50% effective concentration (EC50) was 11.7 µg/mL (≈ 55.7 µM) with Human betaherpesvirus 5 [1] and more than 33.3 µg/mL in the assay with Human betaherpesvirus 5 [2].
On the same counts, the results for `Cc1cn(C2C=C(CO)CO2)c(=O)[nH]c1=O` (stereo not given) are more than 100 µg/mL, 33.3 µg/mL (≈ 149 µM) and 16.6 µg/mL (≈ 74 µM).

As usually defined, the CC50 is the concentration that lowers cell viability or growth by half. High values mean better tolerance by the cells, low ones harm at low concentration. One may read the EC50 as the concentration giving half of the maximal effect. A low value points to an effect from little substance.
